procasp3 activ = activates human procaspase-3. activation, % at 8.5 µM. recombinant procaspase-3 D3A, Ac-DEVD-pNA absorbance 405 nm. hit rate 0.11% among 330,000. AID 463141;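 active = activation above the mean of all tested compounds plus 3 SD, cut at about 21% in these data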;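 note: 0% = DMSO alone and 100% = DMSO wells spiked with extra 5 µM PC-3 D3A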
Target sequence (P42574 whole entry D9A/D28A/D175A): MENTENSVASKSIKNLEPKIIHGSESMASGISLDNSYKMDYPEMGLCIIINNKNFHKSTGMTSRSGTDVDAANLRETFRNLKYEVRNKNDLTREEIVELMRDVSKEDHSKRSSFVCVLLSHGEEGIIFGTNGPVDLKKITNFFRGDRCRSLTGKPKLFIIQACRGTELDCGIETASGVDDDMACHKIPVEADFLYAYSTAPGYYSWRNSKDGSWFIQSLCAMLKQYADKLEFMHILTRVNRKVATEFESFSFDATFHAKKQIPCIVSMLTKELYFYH
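Compound: 8.5 µM single point, 0.8% DMSO / Material: Autoprocessing-dead procaspase-3 D3A mutant enzyme / Timing: 1 h preincubation plus 2 h reaction at 25 °C / Medium: Zinc-free HEPES/NaCl buffer with 0.01% Triton X-100 at pH 7.4 / Technique: 405 nm absorbance of p-nitroaniline, reads at 0 and 120 min / Repeats: one well per compound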
proCasp7 act = counter-screen: procaspase-7 (human) activation; recombinant procaspase-7, Ac-DEVD-pNA absorbance 405 nm; D23A/D198A/D206A triple mutant, cannot self-cleave; scale: DMSO 0, 5 µM enzyme 100; activation, % at 8.5 µM; hit rate 0.093% among 330,000;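 active = percent activation above the screen-wide mean plus 3 SD, cut at about 25% in these data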
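Material: Procaspase-7 triple mutant (PC-7 D3A) | Quantity: 2 µM procaspase-7 mutant as dispensed | Reagent: DEVD-pNA substrate | Times: 1 h preincubation, 2 h reaction | Technique: 405 nm absorbance of p-nitroaniline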
FXN GAA850 act = activators of GAA850 frataxin (FXN) promoter; activation, % at 6 µM; hit rate 0.56% among 360,000; HEK293 lucGAA850 FXN promoter luciferase reporter, 24 h; percent of 10 µM SAHA response;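 active = activation above the average of all compounds screened plus 3 SD, cutoff fixed separately per campaign, cut at about 7.5% in these data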;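 note: 0% = DMSO wells and 100% = 10 µM SAHA wells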
GAA30 counter = counter-screen for GAA850 frataxin promoter activators: GAA30 promoter activation; hit rate 66% among 1,900; activation, % at 6 µM; AID 588350; HEK293 lucGAA30 FXN promoter luciferase, 24 h; DMSO = 0%, 5 µM ipriflavone = 100%; shares compounds with FXN GAA850 act;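 active = mean activation above the mean of solvent-only control wells plus 3 SD, cut at about 22% in these data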;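 note: counterscreen of GAA850 promoter hits where activity marks nonselective or luminescence artifacts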
GAA850 confirm = GAA850 FXN promoter activation confirmation. shares compounds with FXN GAA850 act. HEK293 lucGAA850 FXN promoter luciferase reporter, 24 h; 100% = activation by SAHA. activation, % at 6 µM. hit rate 86% among 1,900. AID 588351;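 active = mean activation above a set limit taken from the primary screen, cut at about 8% in these data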;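 note: 0% = DMSO wells and 100% = 10 µM SAHA wells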
* marks the source's active call; other numbers are inactive results; x = no result shown. An excerpt weighted towards active compounds, which were near 0.7% of everything screened.

SMILES	procasp3 activ	proCasp7 act	FXN GAA850 act	GAA30 counter	GAA850 confirm
O=C(CC1C[C@H](C(=O)N2CCCCC2)[C@@]2(CCc3ccccc3)c3[nH]c4ccccc4c3CCN2C1=O)NCCCn1ccnc1 (stereo partly specified)	5	-1	-2	x	x
CCNC(=O)O/N=C1\CCCCC1c1ccc([N+](=O)[O-])cc1[N+](=O)[O-] (stereo unspecified)	2	-8	-2	x	x
COc1cccc(CCNC(=O)CCCC(=O)c2ccccc2)c1	6	1	-2	x	x
Brc1ccc(Nc2nc(-c3cccnc3)cs2)cc1	1	5	7	x	x
O=C(N/N=C/c1c[nH]c2ccccc12)c1sc2ccccc2c1Cl	-18	-2	1	x	x
C=CCNc1nc(Nc2ccccc2F)nc(OCC)n1	-1	-9	9.4*	80*	36*
Cc1cc(NC(=O)CSc2nc(C(C)C)nc3sc(C)c(C)c23)no1	3	4	7.9*	-6	13*
Cc1ccc(NC2CCCN(C(=O)c3ccoc3)C2)cc1C (stereo unspecified)	2	-8	3	x	x
O=C(NCc1cccc(C(F)(F)F)c1)c1ccc2nc([C@H]3C[C@H](O)[C@@H](CO)O3)[nH]c2c1	x	x	-1	x	x
Cc1ccc(C(=O)NNC(=S)NC(=O)c2ccccc2)cc1	4	-22	1	x	x
CC1=CC(C)=Nc2ccccc2N1	4	-3	7.9*	79*	18*
Cn1c(=NC(=O)CS(=O)(=O)c2ccccc2)sc2ccccc21	4	2	2	x	x
COc1ccc(C2CC(=O)C=C(NNS(=O)(=O)c3ccc(C)cc3)C2)cc1 (stereo unspecified)	-10	2	2	x	x
CN(Cc1ccccc1)C(=O)c1cccc(NC(=O)C2CCCN(C(=O)OC(C)(C)C)C2)c1 (stereo unspecified)	5	3	-3	x	x
CN(C)Cc1ccc(-c2nc3cccc4c3n2CCNC4=O)cc1	-8	4	7.8*	25*	50*
COc1ccc(C(CNc2ccc(C(F)(F)F)cn2)N(C)C)cc1OC (stereo unspecified)	8	-2	0	x	x
COc1ccc(OC)c(Nc2c3ccccc3nc3ccccc23)c1	-11	-14	-4	x	x
COc1cc(OC)c(OC)cc1C=Cc1ccc2ccccc2n1	x	x	8.9*	67*	30*
O=C(N/N=C/c1ccc(OC2CSC2)cc1)c1ccccc1	5	16	8.1*	84*	47*
CC1CCN(CC(CS(=O)(=O)c2ccc([N+](=O)[O-])cc2)N2CCC(C)CC2)CC1 (stereo unspecified)	1	-6	9.7*	61*	16*
CCN(CC(=O)NC1CCS(=O)(=O)C1)C(=O)c1ccc(OC)c([N+](=O)[O-])c1 (stereo unspecified)	2	14	1	x	x
CCN1CCCC1CNS(=O)(=O)c1ccc(Cl)c(C(F)(F)F)c1 (stereo unspecified)	-1	-2	1	x	x
OCC1OC(n2cnc3c(NC4CCCCC4)ncnc32)C(O)C1O (stereo unspecified)	0	6	9.6*	37*	17*
Cc1cccc(C2CC(c3ccccc3)Nc3ncnn32)c1 (stereo unspecified)	4	7	19*	10	9.6*
O=C(O)c1ccc(N=Nc2c(O)ccc3ncccc23)cc1	-12	7	8.5*	108*	39*
SMILES	procasp3 activ	proCasp7 act	FXN GAA850 act	GAA30 counter	GAA850 confirm
O=c1c2ccccc2nc(-c2ccc(Br)cc2)n1Cc1ccccc1	1	6	4	x	x
Cc1ccc(CC2(C)C(=O)Nc3c(Cl)cccc32)cc1 (stereo unspecified)	x	x	0	x	x
CS/C(N)=N/N=C/c1cc(C)ccc1O	5	7	8.6*	122*	38*
COc1cccc(NC(=S)N(CCC(C)C)C2CCN(C(C)=O)CC2)c1	1	-1	2	x	x
Cc1cccc(CSc2cccc3cccnc23)c1	-3	2	25*	-69	-13
CC[C@@]12C(=O)N(c3cccc(F)c3)C(=O)N1[C@H](c1ccc(Cl)cc1)[C@@H]1C(=O)N(C3CCCCC3)C(=O)[C@@H]12	3	6	9.0*	23*	15*
CCN(C(=O)CN(C1=NC2CS(=O)(=O)CC2S1)c1ccc(OC)cc1)c1cccc(C)c1 (stereo unspecified)	x	x	-3	x	x
O=C1[C@H]2[C@@H](c3ccc(Cl)cc3)N3C(=O)N(c4cccc(F)c4)C(=O)[C@@]3(Cc3ccc(Cl)cc3)[C@H]2C(=O)N1C1CCCCC1	2	-4	0	x	x
